Source: ChEMBL document CHEMBL1159085, “Proteasome inhibition in human breast cancer cells with high catechol-O-methyltransferase activity by green tea polyphenol EGCG analogs” (Bioorg Med Chem, 2010)
The source made the active and inactive calls. The calls are words filed in the database; no cut-off is given here.

Tests used:
[1] = Inhibition of chymotrypsin like activity of proteasome; assay type: subcellular
Oryctolagus cuniculus [2] = species: Oryctolagus cuniculus; assay: Inhibition of chymotrypsin like activity of rabbit 20S proteasome assessed as cleavage of Suc-LLVY-AMC substrate at 50 uM after 2 hrs by fluorogenic assay
Outline: (§1)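 Purified rabbit 20S proteasome (35 ng) was incubated with 20 μM Suc-LLVY-AMC in 20 mM Tris-HCl, pH 7.5, with compound at various concentrations or solvent, for 2 h at 37°C. Fluorogenic substrate hydrolysis was then measured at 355 nm excitation and 460 nm emission.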

[3] = (§2) Inhibition of chymotrypsin like activity of rabbit 20S proteasome assessed as cleavage of Suc-LLVY-AMC substrate after 2 hrs by fluorogenic assay; set-up: species or system Oryctolagus cuniculus; outline: as §1
MDA-MB-231 [4] = assay: Inhibition of chymotrypsin like activity of 20S proteasome in human MDA-MB-231 cells lysates with high catechol-O-methyltransferase activity assessed as cleavage of Suc-LLVY-AMC substrate at 1 to 10 uM after 2 hrs by fluorogenic assay; assay type: cell-free
Outline: (§3)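 Crude MDA-MB-231 cell extract (5.7 μg) was used as the source of 26S proteasome. It was incubated with compound at a range of concentrations, or with solvent, plus 20 μM Suc-LLVY-AMC in 20 mM Tris-HCl, pH 7.5, for 2 h at 37°C. Chymotrypsin-like activity was read by fluorescence at 355 nm excitation and 460 nm emission.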

MDA-MB-231 [5] = assay: Inhibition of chymotrypsin like activity of 20S proteasome in COMT inhibitor 3,5-dinitrocatechol pretreated human MDA-MB-231 cells lysates with high catechol-O-methyltransferase activity assessed as cleavage of Suc-LLVY-AMC substrate at 10 uM after 2 hrs by fluorogenic assay; assay type: cell-free
Outline: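 MDA-MB-231 cell extract (5.7 μg) was pre-treated with 10 μM 3,5-dinitrocatechol for 20 min. Compound and 20 μM Suc-LLVY-AMC were then added in 20 mM Tris-HCl, pH 7.5, and incubated for 2 h at 37°C. AMC release was read by fluorescence at 355 nm excitation and 460 nm emission.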

MDA-MB-231 [6] = assay: Inhibition of chymotrypsin like activity of 20S proteasome in human MDA-MB-231 cells assessed as cleavage of Suc-LLVY-AMC substrate after 2 hrs by fluorogenic assay; assay type: cell-based; outline: as §3
MDA-MB-231 [7] = assay: Antiproliferative activity against human MDA-MB-231 cells with high catechol-O-methyltransferase activity at 25 uM after 24 hrs by MTT assay; assay type: functional; conditions: for inhibition at 25 µM: MDA-MB-231, 24 h
Outline: (§4)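 MDA-MB-231 cells were grown in RPMI 1640 with 10% FBS, 100 units/ml penicillin and 100 μg/ml streptomycin at 37°C and 5% CO2. Triplicate wells were exposed to 25 or 50 μM compound for 24 h. MTT (1 mg/ml) was then added for 3 h at 37°C, and the formazan was dissolved in DMSO after the medium was removed.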

MDA-MB-231 [8] = assay: Antiproliferative activity against human MDA-MB-231 cells at 25 to 50 uM after 24 hrs by MTT assay; assay type: functional; outline: as §4
Oryctolagus cuniculus [9] = species: Oryctolagus cuniculus; assay: as §2; outline: as §1
MDA-MB-231 [10] = assay: Inhibition of chymotrypsin like activity of 20S proteasome in human MDA-MB-231 cells lysates with high catechol-O-methyltransferase activity assessed as cleavage of Suc-LLVY-AMC substrate at 10 uM after 2 hrs by fluorogenic assay
Outline: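 MDA-MB-231 cell extract (5.7 μg protein) incubated with test agent or solvent and 20 μM Suc-LLVY-AMC in 20 mM Tris–HCl pH 7.5 for 2 h at 37°C. Chymotrypsin-like activity read as AMC fluorescence (ex 355 nm, em 460 nm).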

MDA-MB-231 [11] = assay: Antiproliferative activity against human MDA-MB-231 cells with high catechol-O-methyltransferase activity at 50 uM after 24 hrs by MTT assay; assay type: functional; outline: as §4
MDA-MB-231 [12] = assay: Inhibition of 20S proteasome in human MDA-MB-231 cells assessed as accumulation of proteasome substrate at 50 uM after 22 hrs by Western blot; assay type: cell-based
Outline: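 Intact MDA-MB-231 cells were cultured in RPMI 1640 with 10% FBS and penicillin/streptomycin at 37°C and 5% CO2. They were treated with 50 μM compound for 22 h. Accumulation of ubiquitinated proteins, used as a measure of proteasome substrates, was then detected by Western blotting of cell lysates.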

With `O=C(O[C@@H]1Cc2c(O)cc(O)cc2O[C@@H]1c1cc(O)c(O)c(O)c1)c1cc(O)c(O)c(O)c1` (stereo in doubt; 3) [EPIGALOCATECHIN GALLATE] the IC50 [1] was 170 nM.

With `O=C(O[C@H]1Cc2ccccc2C[C@H]1O)c1cc(O)cc(O)c1` the inhibition (Oryctolagus cuniculus [2]) was “inactive”.

With `O=C(O[C@H]1Cc2ccccc2C[C@H]1OC(=O)c1cc(O)cc(O)c1)c1cc(O)cc(O)c1` the IC50 [3] was 29000 nM, the inhibition (MDA-MB-231 [4]) was 18% and the inhibition (MDA-MB-231 [5]) was “Active”.

In the case of `O=C(O[C@H]1Cc2ccccc2C[C@H]1O)c1cc(O)c(O)c(O)c1`, the inhibition (Oryctolagus cuniculus [2]) is reported as “inactive”.

In the case of `CC(=O)Oc1cc(OC(C)=O)c2c(c1)O[C@H](c1cc(OC(C)=O)c(OC(C)=O)c(OC(C)=O)c1)[C@H](OC(=O)c1cc(OC(C)=O)c(OC(C)=O)c(OC(C)=O)c1)C2`, the inhibition (MDA-MB-231 [6]) is reported as “inactive”, the inhibition at 25 µM (MDA-MB-231 [7]) is reported as 42% and the “growth inhibition (GI)” value (MDA-MB-231 [8]) is reported as 0%.

In the case of `O=C(O[C@@H]1Cc2c(O)cc(O)cc2O[C@@H]1c1cc(O)c(O)c(O)c1)c1cc(O)c(O)c(O)c1` (stereo in doubt; 1), the inhibition (Oryctolagus cuniculus [9]) is reported as “Active”, the inhibition (MDA-MB-231 [10]) is reported as 22% and the inhibition (MDA-MB-231 [5]) is reported as “Active”.

In the case of `CC(=O)Oc1cc(OC(C)=O)cc(C(=O)O[C@H]2Cc3ccccc3C[C@H]2OC(C)=O)c1`, the inhibition (MDA-MB-231 [6]) is reported as “inactive”.

For `CC(=O)Oc1cc(OC(C)=O)cc(C(=O)O[C@H]2Cc3ccccc3C[C@H]2OC(=O)c2cc(OC(C)=O)cc(OC(C)=O)c2)c1`, the inhibition (MDA-MB-231 [6]) was “inactive”, the “growth inhibition (GI)” value (MDA-MB-231 [7]) was “Active” and the inhibition at 25 µM (MDA-MB-231 [7]) was 69%. The “growth inhibition (GI)” value (MDA-MB-231 [11]) was “Active”, the inhibition at 50 µM (MDA-MB-231 [11]; MDA-MB-231, 24 h, read-out: INH) was 69% and the inhibition (MDA-MB-231 [12]) was “Active”.

With `CC(=O)Oc1cc(C(=O)O[C@H]2Cc3ccccc3C[C@H]2OC(C)=O)cc(OC(C)=O)c1OC(C)=O` the inhibition (MDA-MB-231 [6]) was “inactive”.

For `O=C(O[C@H]1Cc2ccccc2C[C@H]1OC(=O)c1cc(O)c(O)c(O)c1)c1cc(O)c(O)c(O)c1`, the IC50 [1] was 340 nM, the IC50 [3] was 19000 nM and the inhibition (MDA-MB-231 [4]) was 10%. For the same compound, the inhibition (MDA-MB-231 [5]) was “Active”.

`O=C(O[C@@H]1Cc2c(O)cc(O)cc2O[C@@H]1c1cc(O)c(O)c(O)c1)c1cc(O)c(O)c(O)c1` (stereo in doubt; 1) [EPIGALOCATECHIN GALLATE] gave an IC50 [1] of 86 nM.

For `CC(=O)Oc1cc(C(=O)O[C@H]2Cc3ccccc3C[C@H]2OC(=O)c2cc(OC(C)=O)c(OC(C)=O)c(OC(C)=O)c2)cc(OC(C)=O)c1OC(C)=O`, the inhibition (MDA-MB-231 [6]) was “inactive”, the “growth inhibition (GI)” value (MDA-MB-231 [7]) was “Active” and the inhibition at 25 µM (MDA-MB-231 [7]) was 48%. For the same compound, the “growth inhibition (GI)” value (MDA-MB-231 [11]) was “Active” and the “growth inhibition (GI)” value (MDA-MB-231 [8]) was 50%.
